Reference: ChEMBL document CHEMBL1140877, “Synthesis and evaluation of Hsp90 inhibitors that contain the 1,4-naphthoquinone scaffold” (Bioorg Med Chem, 2009)
Each block holds one compound with its values, some of them ahead of it.

Tests used:
[1] = molecular target: T1, Heat shock protein HSP90 (Homo sapiens, UniProt P07900+P08238); experiment: Inhibition of Hsp90 in human MCF7 cells assessed as degradation of Her2 protein by Western blot analysis; assay type: cell-based
In short: (§1)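 MCF-7 cells seeded at 1×10^6 per dish, attached overnight, treated at varying concentrations for 24 h (37 °C, 5% CO2), then harvested and immunoblotted for client proteins (Her2, Raf-1, Akt) with actin as non-client reference; GA (500 nM) and DMSO as controls.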

[2] = molecular target: T1, Heat shock protein HSP90; experiment: Inhibition of Hsp90 in human MCF7 cells assessed as degradation of Raf1 protein by Western blot analysis; assay type: cell-based; in short: as §1
[3] = molecular target: T1, Heat shock protein HSP90; experiment: Inhibition of Hsp90 in human MCF7 cells assessed as degradation of Akt protein by Western blot analysis; assay type: cell-based; in short: as §1
[4] = Inhibition of Hsp90-dependent renaturation of firefly luciferase in rabbit reticulocyte lysate at 25 ug/mL; set-up: species or system Oryctolagus cuniculus
[5] = molecular target: T1, Heat shock protein HSP90; experiment: Inhibition of Hsp90 in human SKBR3 cells assessed as down-regulation of Her2 protein by ELISA; assay type: cell-based; conditions: sk-br-3
In short: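 SKBr3 cells seeded 3000/well, attached overnight, dosed at varying concentrations for 24 hr. Cells washed with ice-cold PBS/1% Tween, fixed and permeabilised in -20 °C methanol (4 °C, 10 min), blocked in 5% BSA/PBST 1 hr, probed with rabbit anti-Her2 (1:500, 4 °C overnight), then HRP anti-rabbit IgG (1:1000, 2 hr rt); chemiluminescence read. Mean ± SEM, three experiments in triplicate.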

[6] = test system: MCF7; experiment: Antiproliferative activity against ERalpha positive human MCF7 cells after 72 hrs by MTS/PMS assay; assay type: functional, cell-based; conditions: MCF7, 72 h
In short: (§2)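 MCF-7 and SKBr3 cells grown in 1:1 DMEM:Ham's F-12 with non-essential amino acids, 2 mM L-glutamine, penicillin/streptomycin, 10% FBS. Seeded 2000 cells/well, attached overnight, then exposed to varying concentrations in DMSO (1% final) for 72 hr at 37 °C, 5% CO2. Viable cells read by MTS/PMS; 1% DMSO wells set as 100% proliferation. Mean ± SEM, three experiments in triplicate.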

[7] = test system: SK-BR-3; experiment: Antiproliferative activity against ERalpha negative/Her2 over expressing human SKBR3 cells after 72 hrs by MTS/PMS assay; assay type: functional, cell-based; conditions: SK-BR-3, 72 h; in short: as §2

Structure (SMILES): COc1cccc(-c2cc(C(=O)NC3=C(Cl)C(=O)c4ccccc4C3=O)ccc2OC)c1
Activity [1]: Dose-dependent effect
Activity [2]: Dose-dependent effect
Activity [3]: Dose-dependent effect
IC50 [4]: 1600 nM
IC50 [5]: 1700 nM
IC50 [6]: 3000 nM

Structure (SMILES): CC(=O)NC1=C(c2ccc(Cl)cc2)C(=O)c2ccccc2C1=O
IC50 [7]: 1800 nM
Activity [1]: Dose-dependent effect
Activity [2]: Dose-dependent effect
Activity [3]: Dose-dependent effect
IC50 [4]: 200 nM
IC50 [5]: 5300 nM
IC50 [6]: 1400 nM

Structure (SMILES): O=C(NC1=C(Cl)C(=O)c2ccccc2C1=O)c1ccccc1
IC50 [7]: 2100 nM
IC50 [5]: 30100 nM
IC50 [6]: 1800 nM

Structure (SMILES): COc1ccccc1C1=C(NC(=O)c2ccccc2)C(=O)c2ccccc2C1=O
IC50 [7]: 1900 nM
IC50 [4]: 39000 nM
IC50 [5]: 3000 nM
IC50 [6]: 2200 nM

Structure (SMILES): CC(=O)NC1=C(c2ccc3oc4ccccc4c3c2)C(=O)c2ccccc2C1=O
IC50 [7]: 6800 nM
IC50 [5]: 13300 nM
IC50 [6]: 2400 nM

Structure (SMILES): CC(=O)NC1=C(Cl)C(=O)c2ccccc2C1=O
IC50 [7]: 600 nM
IC50 [4]: 5000 nM
IC50 [5]: 6600 nM
IC50 [6]: 1700 nM

Structure (SMILES): O=C(NC1=C(c2ccccc2Cl)C(=O)c2ccccc2C1=O)c1ccccc1
IC50 [7]: 4000 nM
IC50 [5]: 1800 nM

Structure (SMILES): COc1ccccc1C1=C(NC(C)=O)C(=O)c2ccccc2C1=O
IC50 [7]: 1700 nM
IC50 [4]: 1600 nM
IC50 [5]: 2500 nM
IC50 [6]: 2200 nM

Structure (SMILES): CC(=O)NC1=C(c2cccc(Cl)c2)C(=O)c2ccccc2C1=O
IC50 [7]: 2500 nM
IC50 [5]: 2000 nM
IC50 [6]: 1300 nM

Structure (SMILES): O=C1c2ccccc2C(=O)c2c1nc1ccccn21
IC50 [7]: 870 nM
IC50 [4]: 20 nM
IC50 [5]: 1200 nM
IC50 [6]: 830 nM

Structure (SMILES): O=C(NC1=C(c2ccc(Cl)cc2)C(=O)c2ccccc2C1=O)c1ccccc1
IC50 [7]: 8500 nM
IC50 [4]: 1400 nM
IC50 [5]: 1800 nM
IC50 [6]: 2600 nM

Structure (SMILES): CC(=O)NC1=C(c2ccccc2Cl)C(=O)c2ccccc2C1=O
IC50 [7]: 3600 nM
IC50 [5]: 2300 nM
IC50 [6]: 3000 nM

Structure (SMILES): COc1cccc(C2=C(NC(C)=O)C(=O)c3ccccc3C2=O)c1
IC50 [7]: 3900 nM
IC50 [5]: 4800 nM
IC50 [6]: 2700 nM

Structure (SMILES): CC(=O)NC1=C(c2ccccc2)C(=O)c2ccccc2C1=O
IC50 [7]: 1500 nM
IC50 [5]: 3200 nM
IC50 [6]: 1600 nM

Structure (SMILES): O=C(NC1=C(c2ccccc2)C(=O)c2ccccc2C1=O)c1ccccc1
IC50 [7]: 6800 nM
IC50 [5]: 3800 nM
IC50 [6]: 2100 nM

Structure (SMILES): CC(=O)NC1=C(N2CCOCC2)C(=O)c2nonc2C1=O
IC50 [7]: 2900 nM
IC50 [4]: 380 nM
IC50 [5]: 1200 nM
IC50 [6]: 19000 nM

Structure (SMILES): O=C(NC1=C(c2cccc(Cl)c2)C(=O)c2ccccc2C1=O)c1ccccc1
IC50 [7]: 12700 nM
IC50 [5]: 6300 nM
IC50 [6]: 4800 nM

Structure (SMILES): COc1ccc(C2=C(NC(=O)C3CCCCC3)C(=O)c3ccccc3C2=O)cc1
IC50 [7]: 4800 nM
IC50 [4]: 1400 nM
IC50 [5]: 2500 nM
IC50 [6]: 1900 nM

Structure (SMILES): COc1ccc(C2=C(NC(C)=O)C(=O)c3ccccc3C2=O)cc1
IC50 [7]: 2700 nM
IC50 [5]: 2200 nM

Structure (SMILES): CC(=O)C1=C(c2ccccc2)C(=O)c2ccccc2C1=O
IC50 [7]: 820 nM
IC50 [4]: 250 nM
IC50 [5]: 3300 nM
IC50 [6]: 210 nM

Structure (SMILES): O=C(NC1=C(c2ccc3oc4ccccc4c3c2)C(=O)c2ccccc2C1=O)c1ccccc1
IC50 [7]: > 100000 nM
IC50 [5]: > 100000 nM
IC50 [6]: 6000 nM

Structure (SMILES): COc1cccc(C2=C(NC(=O)c3ccccc3)C(=O)c3ccccc3C2=O)c1
IC50 [5]: 2700 nM
IC50 [6]: 1400 nM

Other lines, results leading:

IC50 [7]: > 100000 nM
IC50 [4]: 86000 nM
IC50 [5]: > 100000 nM
IC50 [6]: > 100000 nM
Structure (SMILES): COc1ccc(C2=C(NC(=O)c3ccc(OC)c(-c4cccc(OC)c4)c3)C(=O)c3ccccc3C2=O)cc1

IC50 [7]: > 100000 nM
IC50 [5]: > 100000 nM
IC50 [6]: 23000 nM
Structure (SMILES): O=C(NC1=C(c2ccc(Oc3ccccc3)cc2)C(=O)c2ccccc2C1=O)c1ccccc1

IC50 [7]: 6400 nM
IC50 [4]: 24000 nM
IC50 [5]: 2400 nM
IC50 [6]: 1500 nM
Structure (SMILES): COc1ccc(C(=O)NC2=C(c3ccc(OC)cc3)C(=O)c3ccccc3C2=O)cc1

IC50 [7]: 9500 nM
IC50 [5]: 12900 nM
IC50 [6]: 3400 nM
Structure (SMILES): COc1ccc(C2=C(NC(=O)c3cccc(Cl)c3)C(=O)c3ccccc3C2=O)cc1

IC50 [7]: 4000 nM
IC50 [5]: 2800 nM
IC50 [6]: 1400 nM
Structure (SMILES): COc1ccc(C2=C(NC(=O)c3ccccc3)C(=O)c3ccccc3C2=O)cc1

IC50 [7]: > 100000 nM
IC50 [5]: > 100000 nM
IC50 [6]: 6800 nM
Structure (SMILES): COc1ccc(C2=C(NC(=O)c3ccc4ccccc4c3)C(=O)c3ccccc3C2=O)cc1

IC50 [7]: 5500 nM
Activity [1]: Dose-dependent effect
Activity [2]: Dose-dependent effect
Activity [3]: Dose-dependent effect
IC50 [5]: 2000 nM
IC50 [6]: 2200 nM
Structure (SMILES): COc1ccc(C2=C(NC(=O)c3ccccc3Cl)C(=O)c3ccccc3C2=O)cc1

IC50 [7]: 12100 nM
IC50 [5]: 24600 nM
IC50 [6]: 2500 nM
Structure (SMILES): CC(=O)NC1=C(c2ccc(Oc3ccccc3)cc2)C(=O)c2ccccc2C1=O

IC50 [7]: 7900 nM
IC50 [5]: 5800 nM
IC50 [6]: 2100 nM
Structure (SMILES): COc1ccc(C2=C(NC(=O)c3ccccc3OC)C(=O)c3ccccc3C2=O)cc1

IC50 [7]: 6400 nM
IC50 [5]: 44200 nM
IC50 [6]: 1800 nM
Structure (SMILES): COc1ccc(C2=C(NC(=O)c3cccc(OC)c3)C(=O)c3ccccc3C2=O)cc1

IC50 [7]: 5800 nM
IC50 [5]: 9900 nM
IC50 [6]: 2200 nM
Structure (SMILES): COc1ccc(C2=C(NC(=O)c3cccc4ccccc34)C(=O)c3ccccc3C2=O)cc1

IC50 [5]: 3000 nM
IC50 [6]: 3300 nM
Structure (SMILES): COc1ccc(C2=C(NC(=O)c3ccc(Cl)cc3)C(=O)c3ccccc3C2=O)cc1
